Assay outcomes (PubChem)
Rows were chosen to be rich in hits. Some 1.9% of all compounds tested hit in one or more screens of this group.
bCat nuc transl: alters nuclear translocation of beta-catenin in HeLa cells; immunofluorescence imaging; nuclear translocation activity, % at 5 µM; 190,000 tested, 0.3% active; AID 1665;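 active means nuclear translocation activity above 50% at 5 µM, with a well cell count of 50 or more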;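 further: per-cell ratio of nuclear to cytoplasmic median beta-catenin stain intensity; plate controls were DMSO negative control for no effect and GSK-3 inhibitor IX positive control for full effect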
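System: HeLa cells, endogenous beta-catenin; compound dosing: 5 µM primary single dose, 0.1% DMSO, 0.02–20 µM confirmation series; incubation: 24 h compound exposure at 37°C, 5% CO2; signal: beta-catenin immunofluorescence imaging with DAPI; evaluation: % activation, nuclear-to-cytoplasmic median beta-catenin signal ratio per cell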
MT stabilizer: microtubule stabilizers in HeLa cells; AID 2205; HeLa tubulin immunostaining HCS, 24 h; share of cells brighter than vehicle mean+2SD; % tubulin-high responders, % at 10 µM; 200,000 tested, 0.83% active;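 active means plate Z-score above 3 for both tubulin-high and condensed-nucleus cell shares, with cell loss under 80%, at 10 µM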;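 further: anti alpha tubulin signal scored within the nucleus-defined area of each cell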
ROMK primary: human ROMK K+ channel modulation, primary screen. B-score at 10 µM. P48048. 130,000 tested, 2% active. AID 1918. Tet-inducible ROMK, thallium flux fluorescence; actives lie on both sides;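 active means signal ratio slope over the read window, or its plate-corrected B-score, at least 3 SD from the plate mean, either direction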;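 further: B-score of the F/F0 ratio slope over 7 to 12 s after thallium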
Target sequence (P48048 whole entry, looked up): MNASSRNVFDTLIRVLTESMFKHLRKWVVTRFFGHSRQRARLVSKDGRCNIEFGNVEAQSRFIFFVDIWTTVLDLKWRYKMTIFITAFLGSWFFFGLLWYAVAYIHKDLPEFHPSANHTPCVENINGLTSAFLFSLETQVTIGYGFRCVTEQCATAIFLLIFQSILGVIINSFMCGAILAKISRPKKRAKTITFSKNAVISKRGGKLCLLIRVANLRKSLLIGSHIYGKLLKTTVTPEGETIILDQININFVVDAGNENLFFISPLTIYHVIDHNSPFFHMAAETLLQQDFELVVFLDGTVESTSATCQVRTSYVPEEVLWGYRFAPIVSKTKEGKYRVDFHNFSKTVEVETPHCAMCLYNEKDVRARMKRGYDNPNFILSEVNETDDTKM
Starred values were filed as active, the others as inactive; . = not tested or not shown.

SMILES	bCat nuc transl	MT stabilizer	ROMK primary
CCOC(=O)/C(=C\c1ccccc1)C(=O)c1cc(C(C)=O)c(Nc2ccccc2)s1	.	7	0.26
CC(=O)c1ccc(NC(=S)N2c3ccccc3CC2C)cc1 (centres undefined)	1	3	.
O=C(c1cccnc1Cl)N1CCOCC1	1	8	0.3
CCOC(=O)COc1cccc2c(=O)n(CC(N)=O)ccc12	1	.	0.13
CCc1cccc2c(C(=O)C(F)(F)F)cn(CC(=O)N3CCOCC3)c12	1	4	-0.28
COc1ccc(C2=NNC(c3cccnc3)=Nc3ccc(OC)cc32)cc1	0	13*	-0.075
O=C1N/C(=N\c2ccccn2)SC1Cc1ccc(Cl)cc1 (centres undefined)	1	2	0.3
CC(/C=N/NC(=O)c1cc(-c2ccccc2)nc2ccccc12)=C\c1ccco1	155*	7	.
C/C(=N\NC(=O)c1nonc1N)c1cccs1	-1	7	.
CCOC(=O)CSc1nc(N)c(C(=O)Nc2ccc(N(C)C)cc2)s1	-11	8	1.8
C/C(CC(=O)Nc1ccccn1)=N\NC(=O)c1cnccn1	1	.	.
S=c1nc(-c2csc3c2CCCC3)[nH][nH]1	-1	7	-0.51
COC(=O)[C@@H]1C[C@@]2(O)[C@H](O)[C@H](O)[C@H](O)C[C@H]2N1Cc1ccc(C(F)(F)F)cc1	-1	.	.
COC(=O)C(C(=O)OC)C(C[N+](=O)[O-])c1ccc(OC)c(OC)c1 (centres undefined)	0	2	0.5
O=C(CSc1nnc(Cn2c(=O)sc3ccccc32)n1-c1ccccc1)Nc1nccs1	-1	3	.
COc1ccc(C(C)C)cc1S(=O)(=O)n1cnc(C)c1	.	18*	1.1
CNc1ccc(Br)cc(C(=O)/C=C/c2ccc(Cl)cc2Cl)c1=O	1	9.3*	-0.22
Cc1cccc(N2CCN(C(=O)c3ccc(Cl)c(S(=O)(=O)NCc4ccco4)c3)CC2)c1C	1	42*	.
CCOC(=O)C(C)Sc1nc(-c2cccs2)ccc1C#N (centres undefined)	1	44*	0.76
Cc1cccc2c1c1ccc3c(c1n2C)C(=O)C=CC3=O	-3	.	.
COc1ccc(-n2cnc3cc(NC(=O)c4ccco4)ccc32)cc1	.	1	-0.9
CSC(=S)N/N=C/c1ccccc1	-5	2	6.2*
COc1ccc(NC(=S)NC(=O)/C=C/c2ccco2)cc1	0	3	1.2
O=S(=O)(c1ccc(S(=O)(=O)N(Cc2cccs2)CC2CCCO2)cc1)N1CCCCC1 (centres undefined)	-3	3	-0.92
COc1cc2nc(CN(C)Cc3ccc(OC)c(OC)c3OC)[nH]c(=O)c2cc1OC	3	2	-0.41
SMILES	bCat nuc transl	MT stabilizer	ROMK primary
COc1cc(/C=N/NC(=O)c2nc(-c3ccccc3)n(-c3ccccc3)n2)ccc1O	-1	3	0.13
O=C(O)c1ccccc1C(=O)NCCc1c(C(=O)O)[nH]c2ccc(Cl)cc12	0	.	.
COc1cc(/C=C2\N=C(c3ccccc3)NNC2=O)cc(OC)c1OC	65*	.	.
CCCCC(=O)Nc1nc(C)c(-c2csc(Nc3ccccc3OC)n2)s1	8	33	.
Cc1ccc(S(=O)(=O)N2CCN(C(=O)Cc3ccc4c(c3)OCCO4)CC2)cc1C	-1	7	-2.4
COc1cc(CC(=O)NCc2ccc3c(c2)OCO3)cc(OC)c1OC	.	1	-0.76
Cc1cc(NC(=O)CSc2nc(-c3ccco3)cc(C(F)(F)F)n2)n(-c2ccccc2)n1	12	44*	1.8
COC(=O)NC(C)N1C(=O)C2C3C=CC(C3)C2C1=O (centres undefined)	3	1	0.62
CN1C(=O)S/C(=C\c2ccccc2OCc2ccc(C(=O)O)cc2)C1=O	.	3	-0.072
CCCCn1nnc(NC(=S)NC(=O)c2cccs2)n1	-4	6	.
CC(C)(C)/C(O)=C/c1nc2ccccc2[nH]c1=O	0	3	.
CC1(C)COC(/C=C/c2ccc([N+](=O)[O-])cc2)=N1	32	18*	-2
COc1ccc(N/N=C(\C#N)C(N)=O)cc1	-2	5	.
O=C(COC(=O)c1cc(=O)[nH]c(=O)[nH]1)NCc1ccccc1	-3	7	.
COc1ccc(C(=O)c2cc([N+](=O)[O-])ccc2N2CCCC2)cc1	-4	20*	.
COC(=O)c1ccc(NC(=S)Nc2ccccc2)cc1	0	3	.
COc1ccccc1Nc1nnc(SCC2CCCCO2)s1 (centres undefined)	0	19*	1.5
C=CCn1c(CSCc2ccc(Cl)cc2)nnc1SCC(=O)NCc1ccccc1	-4	2	-3*
CCN1CCC(NC(=O)Nc2cc(Cl)ccc2OC)CC1	-2	2	0.033
Cc1csc(NC(=O)CSc2nnc3c4ccccc4nc(C(C)(C)C)n23)n1	58*	46*	.
